# A selection: hits, their analogues and other compounds. The true share with any hit is near 1%.
# INS-1E GSIS act – GLuc luminescence reporter in INS-1E cells, primary screen for activators of glucose-dependent secretion of insulin | INS-1E GLuc reporter insulin secretion, 2-3 h | activation, % at 16.6 µM | 0.61% of 370,000 active;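 active means lowest replicate activation of at least 40%, so every replicate reaches that level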
# Xi reactivation – activators of X-chromosome reactivation in mouse fibroblasts; XiGFP mouse fibroblasts, % GFP-positive cells imaging, 3 d; cells co-treated with 5-aza-dC sensitizer; scaled so ellipticine positive control = 100%; activation, % at 7.58 µM; 0.055% of 360,000 active; AID 743238;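 active means mean normalized replicate activation at least 10% and every replicate at or above 10%; inconclusive means only one of the two criteria met; inactive means mean below 10% and not all replicates reach 10%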
#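 Material: XiGFP fibroblasts, SV40-immortalized; Buffer or medium: DMEM containing 5-aza-dC; Compound dosing: single point; Times: 3 days compound exposure.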
# GAA850 FXN act – increases GAA850 frataxin promoter reporter activity; HEK293 lucGAA850 FXN promoter luciferase reporter, 24 h; percent of 10 µM SAHA response; 0.56% of 360,000 active; activation, % at 6 µM;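 active means activation above the average of all compounds screened plus 3 SD, cutoff fixed separately per campaign, cut at about 7.5% in these data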
# CaV13 ICDI inh – Primary screen for inhibitors of IQ motif and Ca2+-dependent inactivation inhibitor domain binding in CACNA1D, Förster resonance energy transfer in living cells, …. HEK cells, CFP/YFP FRET ICDI-IQ, plate reader, 10 min; percent FRET-ratio fall versus neutral wells. inhibition, % at 12.3 µM. 0.098% of 340,000 active;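 active means mean replicate inhibition of at least 30% and at least 1% of replicates passing that level; inconclusive means only one of the two criteria is met; inactive means neither criterion is met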
# A number is an active result; - = inactive; ? = inconclusive; . = no result given; + = active, no number.
SMILES,INS-1E GSIS act,Xi reactivation,GAA850 FXN act,CaV13 ICDI inh
O=C(Nc1ccc(NC(=O)c2cccs2)cc1)c1ccc(Br)o1,45,.,-,.
Cc1ccc2nc3c(cc(C(=O)NCCc4ccccc4)c(=N)n3CCN3CCOCC3)c(=O)n2c1,.,.,-,.
COc1ccc(OC)c(N(CC(=O)NN=C2CCN(C)CC2)S(=O)(=O)c2ccccc2)c1,93,-,-,-
Cc1ccc(NCc2nnc(SCC(=O)Nc3ncc(C)s3)n2Cc2ccco2)c(C)c1,156.3,.,-,-
COCCn1c(=O)[nH]c2cc(C(=O)Nc3ccc(OC)c(Cl)c3)ccc2c1=O,.,.,-,.
CCOc1ccc(-c2nnn(CC(=O)Nc3ccccc3OC)n2)cc1OCC,68,.,-,-
N#C/C(=C\c1ccc(-c2ccc(F)cc2)o1)C(=O)Nc1nc(-c2cccs2)cs1,-,-,-,-
CCN1CCc2c(sc(NC(=O)c3ccc(C(=O)c4ccccc4)cc3)c2C(N)=O)C1,-,-,-,-
Cc1ccc(-n2ncc(Cl)c2C(=O)NCc2ccccc2)cc1,-,-,-,-
O=c1cc(-c2ccccc2)nc(SCc2ccccc2)[nH]1,79,.,-,.
CCOc1ccc(CCNC(=O)COC(=O)Cn2nc(C)c([N+](=O)[O-])c2C)cc1OCC,56,-,-,-
CCNc1nc(NCC)nc(Oc2ccc(OCC)nn2)n1,-,.,-,.
Cc1c(C(=O)Nc2ccccc2[N+](=O)[O-])csc1-c1ccccc1,-,-,-,-
O=C(O)C1CCN(C(=O)CSc2nc3ccccc3c(=O)n2Cc2ccccc2)CC1,43.5,-,-,-
COc1ccc(S(=O)(=O)N2CCCCC2)cc1NC(=O)C1CC1C (configuration not stated),40,-,-,-
COc1ccc(S(=O)(=O)N[C@@H]2C=C[C@H](CC(=O)O)O[C@H]2CO)cc1,-,-,.,.
CC(C)(C)Nc1nc(OCC(F)(F)F)nc(OCC(F)(F)F)n1,.,.,-,-
CCN1CCc2c(sc(NC(=O)Nc3ccc(Cl)c(Cl)c3)c2C(N)=O)C1,-,105,-,59
CS(=O)(=O)N1CCN(c2ccc(NC(=O)c3ccc(-c4ccc(Cl)cc4)o3)cc2)CC1,80.0,.,-,-
C=CCN=c1sc(C(=O)OC)cc(=O)n1CC=C,50,.,-,-
CCOc1ccc(CN(C)C(=O)c2cc3ccccc3o2)cc1OC,-,-,-,-
O=C(Nc1ccccc1C(=O)N/N=C/c1ccccc1)c1ccco1,93,-,-,-
CN1C(=O)c2cc(NC(=O)C3CC3)ccc2OC[C@@H]2O[C@@H](CC(=O)O)CC[C@H]21,-,-,.,.
COc1ccc(N2CC(C(=O)N3CCc4ccccc43)CC2=O)cc1 (configuration not stated),66,-,-,-
CCOc1nc(CC(C)C)c2c(c1C#N)CC(C)(C)OC2,51,-,-,-
SMILES,INS-1E GSIS act,Xi reactivation,GAA850 FXN act,CaV13 ICDI inh
C[C@@H](NC(=O)[C@H]1N[C@H]2c3ccc(-c4cccnc4)c(=O)n3C[C@H]2[C@@H]1CO)c1ccccc1,-,-,.,.
COc1cccc(CN2CCC2(C)C(=O)Nc2cccc(NS(C)(=O)=O)c2)c1OC (configuration not stated),-,-,-,-
OC(c1ccccc1)(c1ccccc1)C1CCN(CCCOc2ccc3c(c2)CCCC3)CC1,761.6,-,.,-
N#Cc1c(-c2ccc(Br)cc2)cc(-c2cccnc2)nc1N,-,-,-,-
Cc1nc2ccc(NC(=O)c3ccccc3)cc2s1,-,-,-,-
COc1ccc(/C=C2/SC(=O)N(NS(=O)(=O)c3ccccc3)C2=S)cc1OC,49,.,-,-
CC(C)Cc1nn2c(=O)cc(COc3ccc(NC(=O)c4ccco4)cc3)nc2s1,47,-,-,-
COc1ccc(C(=O)Nc2ccc3c(c2)C(=O)N(C)C[C@@H](OC)[C@@H](C)CN[C@@H](C)CO3)cc1,-,-,.,.
O=C(c1ccccc1)c1ccccc1N1C(=O)C=CC1=O,192,-,-,-
CCCN1C(=O)/C(=C/c2ccc(N3CCCC3)c(C)c2)NC1=S,-,.,-,-
Cc1ccc(S(=O)(=O)N[C@H]2CC[C@H](CCn3cc(C(C)C)nn3)O[C@H]2CO)cc1,-,-,.,.
C[C@@H]1CCCCO[C@@H](CN(C)C(=O)CCCN(C)C)[C@@H](C)CN([C@H](C)CO)C(=O)c2cc(NC(=O)NC3CCCCC3)ccc2O1,-,-,.,.
Cc1cccn2c(=O)c3cc(C(N)=S)c(=N)n(CCCN4CCOCC4)c3nc12,-,-,-,+
Cc1nc2ccccc2c2oc(C(=O)N3CCC(N4CCCCC4)CC3)cc12,.,.,-,.
COc1ccc(C(=O)/C(C#N)=N/Nc2ccccc2[N+](=O)[O-])cc1,62,-,-,-
COc1ccc(NC(=O)COc2ccc(C(=O)NC3CCCc4ccccc43)cc2OC)cc1 (configuration not stated),176,-,-,-
CN1CCN(C(=O)C[C@@H]2CC[C@H]3[C@@H](COC[C@H](O)CN3C(=O)Nc3ccc(Cl)cc3)O2)CC1,-,-,.,.
N#C/C(=C/c1ccc(-c2ccccc2)o1)c1nc(-c2cccs2)cs1,-,77,-,.
C/C=C/c1ccc2c(c1)O[C@@H](CN(C)C(=O)NCCC)[C@@H](C)CN([C@@H](C)CO)S2(=O)=O,-,-,.,.
COc1ccc(S(=O)(=O)N(C)C[C@@H]2OCc3cn(nn3)CCCC(=O)N([C@H](C)CO)C[C@@H]2C)cc1,-,-,.,.
CCn1nnnc1NCc1ccc(OCc2c(F)cccc2Cl)c(OC)c1,43,-,-,-
COC(=O)c1ccc2c(c1)NC(=O)C(N(CC(C)C)CC(C)C)S2 (configuration not stated),46,-,-,-
O=C(N/N=C/c1ccccc1)c1ccco1,-,-,-,-
O=C(O)c1ccc(-c2nc(-c3ccccc3)c(-c3cccs3)[nH]2)cc1,53.1,-,-,-
COc1cccc(C#Cc2ccc3c(c2)[C@@H]2[C@@H](CCN2C(=O)CC2CC2)[C@H](CO)N3)c1,-,-,.,.
SMILES,INS-1E GSIS act,Xi reactivation,GAA850 FXN act,CaV13 ICDI inh
CCN(CC)C(=O)Cn1c(=O)oc2ccccc21,42,-,-,-
N#Cc1c(-c2cccc(Br)c2)cc(-c2cccnc2)nc1N,90,.,-,-
Cn1c(=O)n(Cc2ccccc2Br)c2ccccc21,50,-,-,-
Fc1ccc(CCNC(=S)Nc2ccc(F)cc2)cc1,.,-,-,-
C[C@@H]1CN([C@H](C)CO)C(=O)c2cc(NS(=O)(=O)c3ccc(F)cc3)ccc2O[C@@H](C)CCCCO[C@@H]1CN(C)Cc1ccncc1,-,-,.,.
CC(=O)Cc1nsc(NC(=O)c2ccc(-c3cccc(Cl)c3)o2)n1,42,-,-,-
C[C@@H]1CCCCO[C@H](CN(C)C(=O)C2CCCCC2)[C@@H](C)CN([C@H](C)CO)C(=O)c2cc(NC(=O)Nc3ccc(C(F)(F)F)cc3)ccc2O1,-,-,.,.
COC(=O)c1ccc(OC)c(OC2CCCC2)c1,47,-,-,-
